Screening results from PubChem BioAssay.
Only some compounds are listed: those with a hit (about 3.5% of all), similar ones and a draw of the others.
RGS4 block: human RGS4 inhibition | 310,000 tested, 0.45% active | B-score at 10 µM | P49798 | HEK293 M3R/RGS4 inducible, Fluo-4 calcium flux; active compounds read high; triggered by carbachol at its EC20;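 active = B-score, a plate-corrected calcium signal, over three deviations above library mean, with baseline fluorescence within five deviations of library mean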;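 note: RGS4 expression induced by doxycycline in cells with stable M3 receptor; B-score is computed from the integrated fluorescence ratio over baseline after carbachol; higher B-score means a larger calcium signal and so more RGS4 inhibition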
Target sequence (P49798 whole entry, looked up): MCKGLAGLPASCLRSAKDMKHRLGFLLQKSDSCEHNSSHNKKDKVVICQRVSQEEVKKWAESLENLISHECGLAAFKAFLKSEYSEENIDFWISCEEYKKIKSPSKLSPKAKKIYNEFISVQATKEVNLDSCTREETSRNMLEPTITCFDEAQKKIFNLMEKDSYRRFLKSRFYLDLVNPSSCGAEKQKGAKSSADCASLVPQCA
MrgX1 agonist: agonists of human MrgX1 receptor; Q96LB2; MrgX1-HEK293 cells, Fluo-4 calcium fluorescence, agonist mode; active compounds read high; 310,000 tested, 0.44% active; B-score at 10 µM;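 active = calcium response B-score plate-corrected fluorescence ratio at least 3 library SD, with starting fluorescence B-score inside 5 SD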
Target sequence (Q96LB2 whole entry, looked up): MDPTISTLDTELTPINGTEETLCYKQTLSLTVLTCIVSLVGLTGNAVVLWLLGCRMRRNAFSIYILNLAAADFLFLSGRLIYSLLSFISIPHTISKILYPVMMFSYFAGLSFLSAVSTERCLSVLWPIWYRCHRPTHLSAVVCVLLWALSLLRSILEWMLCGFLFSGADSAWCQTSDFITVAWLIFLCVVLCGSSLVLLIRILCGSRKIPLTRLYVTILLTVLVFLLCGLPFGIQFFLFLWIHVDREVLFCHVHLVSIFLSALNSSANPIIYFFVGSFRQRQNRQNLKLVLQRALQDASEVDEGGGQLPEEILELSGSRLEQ
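Test system: HEK293 cells stably expressing human MrgX1 receptor; amount: 15,000 cells per well; doses: compound delivered in addition one of three; times: overnight plating before 1 h dye loading; detection: Fluo-4 NW calcium-flux fluorescence, kinetic read; read-out basis: B-scored fluorescence response ratio; controls: positive and negative controls per plate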
RGS4 pot: RGS4 potentiation or activation; HEK293 M3R/inducible RGS4, carbachol calcium flux Fluo4; active compounds read low; B-score at 10 µM; 310,000 tested, 0.92% active; AID 463111;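 active = B-score of the integrated calcium signal more than 4 SD below the library mean, with starting fluorescence not abnormally high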;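 note: negative B-score means reduced calcium response which marks RGS4 activation or potentiation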
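Test system: HEK293 cells with stable M3R and inducible RGS4; also added: carbachol at ECmax as muscarinic agonist stimulus; schedule: dye loading 30 min 37 °C, buffer rest 30 min RT; technique: kinetic calcium fluorescence imaging with Fluo4-AM dye, 2 µM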
MrgX1 antag: blocks BAM8-22 activation of human MrgX1 receptor | Q96LB2 | MRGX1-HEK293 calcium flux, Fluo-4, BAM8-22 antagonism; active compounds read low | B-score at 10 µM | 310,000 tested, 1.3% active | AID 588676;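 active = calcium-response B-score plate-corrected more than 3 library SD below zero, starting fluorescence within 5 deviations, no agonist response on first addition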;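 note: peak minus trough fluorescence over baseline after final BAM8-22 challenge near maximal dose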
MrgX1 PAM: human MrgX1 positive allosteric modulation, primary screen. MrgX1-HEK293, Fluo-4 calcium flux, FDSS; active compounds read high. B-score at 10 µM. 310,000 tested, 0.63% active;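 active = plate-corrected calcium response at least 3 library SD above typical, normal starting fluorescence, not activating the receptor alone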;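 note: compound read alongside a low EC10 to EC30 dose of BAM8-22 agonist; peak minus trough fluorescence over baseline measured at the second addition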
* = called active by the depositor.

How did CC(Sc1nccn1C)C(=O)Nc1ccc(Cl)cn1 (stereo not given) do in these assays?
RGS4 block: inactive; MrgX1 agonist: inactive; RGS4 pot: inactive; MrgX1 antag: inactive; MrgX1 PAM: inactive

Results for CN(C)c1nc2ccc(OCCN3CCCCC3)cc2s1 ?
RGS4 block: inactive; MrgX1 agonist: inactive; RGS4 pot: -7.33*; MrgX1 antag: inactive; MrgX1 PAM: inactive

How did O=[N+]([O-])c1ccc(Oc2ccc(S(=O)(=O)N3CCOCC3)cn2)cc1 do in these assays?
RGS4 block: inactive; MrgX1 agonist: inactive; RGS4 pot: inactive; MrgX1 antag: -7.96*; MrgX1 PAM: inactive

How did COc1ccc2c(CC(=O)N[C@@H](Cc3ccccc3)C(=O)O)cc(=O)oc2c1 do in these assays?
RGS4 block: inactive; MrgX1 agonist: inactive; RGS4 pot: inactive; MrgX1 antag: inactive; MrgX1 PAM: inactive

What do the screens show for `Cc1ccc(S(=O)(=O)N[C@H](C(=O)Oc2ccc3c(C(F)(F)F)cc(=O)oc3c2)c2ccccc2)cc1`?
RGS4 block: inactive; MrgX1 agonist: 28.6*; RGS4 pot: inactive; MrgX1 antag: inactive; MrgX1 PAM: inactive

How did COc1cc(OC)c(OC)cc1/C=C1\Oc2cc(OS(C)(=O)=O)ccc2C1=O do in these assays?
RGS4 block: inactive; MrgX1 agonist: inactive; RGS4 pot: inactive; MrgX1 antag: -7.4*; MrgX1 PAM: inactive

What do the screens show for `CC(C)c1nn2c(N)c(/C=C3\C=Nc4ccccc43)c(=O)nc2s1`?
RGS4 block: inactive; MrgX1 agonist: inactive; RGS4 pot: inactive; MrgX1 antag: inactive; MrgX1 PAM: 13.2*

How did Cc1ccccc1OCCNc1cc(N2CCN(CCO)CC2)ccc1[N+](=O)[O-] do in these assays?
RGS4 block: inactive; MrgX1 agonist: inactive; RGS4 pot: inactive; MrgX1 antag: inactive; MrgX1 PAM: inactive

What do the screens show for `O=C(Nc1cc(NC(=O)c2ccccc2F)ccc1Cl)c1ccccc1`?
RGS4 block: inactive; MrgX1 agonist: inactive; RGS4 pot: inactive; MrgX1 antag: inactive; MrgX1 PAM: inactive

What do the screens show for `CCc1nc(SCC(=O)N2CCCC2)c2c(=O)n(C)c(=O)n(C)c2n1`?
RGS4 block: inactive; MrgX1 agonist: inactive; RGS4 pot: inactive; MrgX1 antag: inactive; MrgX1 PAM: inactive

Results for CC(=O)NC1C(=O)N(CCN2CCOCC2)c2ccc(C)cc21 (stereo not given) ?
RGS4 block: inactive; MrgX1 agonist: inactive; RGS4 pot: inactive; MrgX1 antag: -6.1*; MrgX1 PAM: inactive

What do the screens show for `Cn1c2ccccc2c(=O)c2ccc(C#CC3(O)CCCCC3)cc21`?
RGS4 block: inactive; MrgX1 agonist: inactive; RGS4 pot: inactive; MrgX1 antag: inactive; MrgX1 PAM: inactive

What do the screens show for `Cc1cccc(C)c1C(OCCN(C)C)C1CCCCC1` (stereo not given)?
RGS4 block: inactive; MrgX1 agonist: inactive; RGS4 pot: -7.41*; MrgX1 antag: inactive; MrgX1 PAM: inactive

What do the screens show for `O=C(Nc1ccc2nc(-c3ccco3)c(-c3ccco3)nc2c1)N1CCCCCC1`?
RGS4 block: inactive; MrgX1 agonist: inactive; RGS4 pot: inactive; MrgX1 antag: inactive; MrgX1 PAM: inactive

What do the screens show for `CC(C)(C)CC(=O)Nc1ccc(-c2nnc3n2CCCCC3)cc1`?
RGS4 block: inactive; MrgX1 agonist: inactive; RGS4 pot: inactive; MrgX1 antag: inactive; MrgX1 PAM: inactive

What do the screens show for `Cc1cc(C)n2nc(C)c(-c3ccccc3)c2n1`?
RGS4 block: inactive; MrgX1 agonist: inactive; RGS4 pot: inactive; MrgX1 antag: inactive; MrgX1 PAM: inactive

What do the screens show for `CN(C)c1ccc(N2C(=NC(=O)c3ccccc3)SC3CS(=O)(=O)CC32)cc1` (stereo not given)?
RGS4 block: inactive; MrgX1 agonist: inactive; RGS4 pot: inactive; MrgX1 antag: inactive; MrgX1 PAM: inactive

What do the screens show for `O=C(N/N=C/C=C/c1ccco1)C(O)c1ccccc1` (stereo not given)?
RGS4 block: inactive; MrgX1 agonist: inactive; RGS4 pot: inactive; MrgX1 antag: inactive; MrgX1 PAM: inactive

What do the screens show for `O=S(=O)(c1ccc(Br)cc1)N1CCCN(Cc2cccc(F)c2)CC1`?
RGS4 block: inactive; MrgX1 agonist: inactive; RGS4 pot: -8.31*; MrgX1 antag: inactive; MrgX1 PAM: inactive

Results for COc1ccc(CN2[C@@H](CC(C)=O)c3ccc(/C=C/C(C)=O)cc3S2(=O)=O)cc1 ?
RGS4 block: inactive; MrgX1 agonist: inactive; RGS4 pot: inactive; MrgX1 antag: inactive; MrgX1 PAM: inactive

Results for CN(C1CCCCC1)S(=O)(=O)c1ccc2c(c1)c(=O)c(C(=O)NCCN1CCCC1)cn2C ?
RGS4 block: inactive; MrgX1 agonist: inactive; RGS4 pot: inactive; MrgX1 antag: -4.61*; MrgX1 PAM: inactive

Results for O=[N+]([O-])c1ccc(/C=N/N2CCCCC2)cc1 ?
RGS4 block: inactive; MrgX1 agonist: inactive; RGS4 pot: inactive; MrgX1 antag: inactive; MrgX1 PAM: inactive

How did CCOC(=O)c1c(NC(=O)COC(=O)CC(NC(C)=O)c2ccccc2)sc(C(=O)NC)c1C (stereo not given) do in these assays?
RGS4 block: inactive; MrgX1 agonist: inactive; RGS4 pot: inactive; MrgX1 antag: -4.78*; MrgX1 PAM: inactive

Results for C=CCn1c(SCC(=O)N2CCOCC2)nnc1C(C)NC(=O)c1ccccc1 (stereo not given) ?
RGS4 block: inactive; MrgX1 agonist: inactive; RGS4 pot: inactive; MrgX1 antag: -5.36*; MrgX1 PAM: inactive

Results for O=C(CN1CCOCC1)Nc1ccccc1Sc1ccc(Cl)cc1 ?
RGS4 block: inactive; MrgX1 agonist: inactive; RGS4 pot: inactive; MrgX1 antag: inactive; MrgX1 PAM: inactive

How did O=C(COC(=O)c1ccc(-c2ccc([N+](=O)[O-])cc2)o1)NC(=O)NC1CCCCC1 do in these assays?
RGS4 block: inactive; MrgX1 agonist: inactive; RGS4 pot: -7.03*; MrgX1 antag: inactive; MrgX1 PAM: inactive

How did O=C(c1cc(Cl)ccc1F)N1CCCC(Nc2ccc3c(c2)OCCO3)C1 (stereo not given) do in these assays?
RGS4 block: inactive; MrgX1 agonist: inactive; RGS4 pot: inactive; MrgX1 antag: inactive; MrgX1 PAM: inactive

How did CC1=NOC(=O)/C1=C\c1ccc(-c2cccc(Cl)c2)o1 do in these assays?
RGS4 block: inactive; MrgX1 agonist: inactive; RGS4 pot: -8.95*; MrgX1 antag: inactive; MrgX1 PAM: inactive
